Only some compounds are listed: those with a hit (about 1.2% of all), similar ones and a draw of the others.
M1 PAM parental: nonselective activator or artifact in parental CHO-K1 calcium assay; ATP EC20, Fluo-8 calcium fluorescence; 0% at ATP EC20, 100% at ATP max; activation, % at 3 µM; actives 0.02% (n = 360,000);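 active means activation above the run cutoff, the mean activation of all test compounds plus 3 SD, cut at about 40% in these data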;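 further: peak over basal fluorescence ratio in a 140 s read after ATP addition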
CHO-K1 Ca antag: nonselective inhibitor or artifact in parental CHO-K1 cells; AID 602250; inhibition, % at 3 µM; ATP-induced calcium, Fluo-8 fluorescence; actives 0.6% (n = 360,000);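 active means inhibition above a per-plate cutoff, the plate's mean sample inhibition plus 3 SD, cut at about 24% in these data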;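 further: 0% = DMSO plus EC80 ATP and 100% = DMSO alone without ATP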
zfTRPN1 agonist: agonists of zebrafish TRPN1 channel | HEK293 zebrafish TRPN1-YFP, Fluo-8 calcium fluorescence; 100% = response to 87 µM carbachol | activation, % at 3 µM | actives 0.18% (n = 220,000) | AID 1424;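 active means activation above its plate's cutoff, the mean activation of test wells on that plate plus 3 SD, cut at about 19% in these data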;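 further: 0% = DMSO alone and 100% = 87 µM carbachol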
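Assay system: Zebrafish TRPN1-YFP in HEK293 cells | Incubation: Dye loading 1 h at 37 °C, then 30 min room temperature | Measured by: Kinetic Fluo-8 fluorescence, ex 470-495, em 515-575 nm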
TRPML3 agonist: activates the human TRPML3 channel; activation, % at 3 µM; actives 0.29% (n = 220,000); AID 1448; Q8TDD5; HEK293 TRPML3-YFP, Fluo-8 calcium fluorescence; 100% = the carbachol control signal;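 active means activation above its plate's cutoff, the mean activation of the plate's test wells plus 3 SD, cut at about 12% in these data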;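 further: 0% = DMSO only wells and 100% = carbachol wells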
Target sequence (Q8TDD5 whole entry, looked up): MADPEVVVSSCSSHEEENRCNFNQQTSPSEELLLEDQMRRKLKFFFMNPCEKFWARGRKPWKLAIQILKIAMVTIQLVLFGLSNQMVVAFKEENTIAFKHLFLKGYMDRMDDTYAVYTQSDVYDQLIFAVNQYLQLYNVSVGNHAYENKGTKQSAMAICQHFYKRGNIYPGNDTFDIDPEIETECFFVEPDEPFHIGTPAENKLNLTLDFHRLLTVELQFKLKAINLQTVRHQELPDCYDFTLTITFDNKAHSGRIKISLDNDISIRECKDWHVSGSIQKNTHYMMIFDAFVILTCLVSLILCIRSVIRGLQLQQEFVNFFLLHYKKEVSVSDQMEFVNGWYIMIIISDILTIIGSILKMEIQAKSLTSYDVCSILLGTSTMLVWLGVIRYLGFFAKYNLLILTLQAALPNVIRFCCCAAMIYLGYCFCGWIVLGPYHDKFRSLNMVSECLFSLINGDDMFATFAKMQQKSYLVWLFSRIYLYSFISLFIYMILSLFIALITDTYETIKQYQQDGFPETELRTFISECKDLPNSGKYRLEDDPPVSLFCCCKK
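Test system – HEK293 line with stable expression of human TRPML3-YFP channel · Control set – carbachol 87 µM final as high control (100%), DMSO as low control (0%) · Signal – Fluo-8 calcium dye fluorescence, ex 470-495, em 515-575 nm · Incubation – 1-h 37 °C dye load, 5-s basal, 120-s post-compound reads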
M1 ag parental: counter-screen for M1 agonists: effect in parental CHO-K1 cells | Fluo-8 calcium fluorescence; scaled to maximal ATP response, vehicle zero | activation, % at 3 µM | actives 0.48% (n = 360,000) | AID 602248; in the data active means activation above about 15%;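 further: untransfected CHO-K1 host cells lacking M1 receptor as counterscreen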
* = called active by the depositor; nt = no result shown.

SMILES | M1 PAM parental | CHO-K1 Ca antag | zfTRPN1 agonist | TRPML3 agonist | M1 ag parental
CCCCOCCCNc1ncnc2c1[nH]c1ccccc12 | -7.6 | 29.6* | 5.0 | 4.3 | 11.2
O=C1c2ccccc2C(c2nnnn2Cc2ccccc2)N1CCCN1CCOCC1 (centres undefined) | 10.8 | -21.2 | nt | nt | 0.7
Cc1ccccc1N=C(c1ccccc1)C1C(=O)c2ccccc2C1=O | 13.8 | -8.4 | nt | nt | 0.2
COc1ccc(CCNC(=O)Nc2cccc([N+](=O)[O-])c2)cc1 | 1.1 | -11.4 | 5.1 | 4.0 | 15.5*
CCc1nc2c(OCCC3CCCCC3)cccn2c1N(C)C(=O)c1cccs1 | -14.6 | -4.1 | nt | nt | 0.2
COc1ccc(-c2noc(CCCC(=O)NC3CCCC3)n2)cc1 | -3.8 | 3.7 | nt | nt | 13.8
CCOc1ccc(/C=C2/SC(=O)NC2=S)cc1 | 13.5 | -3.3 | 34.3* | 14.2* | 2.9
CCC(=O)N1CCCc2cc(S(=O)(=O)N3CCN(c4ccccn4)CC3)ccc21 | -6.8 | 13.4 | 1.3 | 1.3 | 1.1
CCCc1nc(NCc2ccccn2)c2nnn(Cc3ccccc3F)c2n1 | -2.9 | 30.2* | -0.4 | 1.4 | 0.3
COc1ccc(OC)c(-c2cc(C3CCN(c4ncccc4[N+](=O)[O-])CC3)[nH]n2)c1 | 7.6 | -16.6 | -0.7 | 0.3 | 1.1
Nc1ncnc2c1ncn2[C@@H]1O[C@H](CO)C[C@H]1O | -4.5 | 24.2* | nt | nt | -0.7
CCCCNC(=O)C1(C)CCC(=O)N1CCc1c[nH]c2ccccc12 (centres undefined) | 7.0 | 7.5 | nt | nt | 1.2
O=C(COC(=O)c1cc(=O)[nH]c2ccccc12)c1cccs1 | -19.4 | 29.7* | -1.0 | -0.6 | 0.0
CCc1n[nH]c(=S)n1/N=C/c1cccc2ccccc12 | 5.1 | -4.2 | nt | nt | 18.2*
CN(C)c1ccc(C(=O)/C=C/c2cccnc2)cc1 | 15.4 | -8.6 | nt | nt | 0.5
O=C(Cn1cnc2ccccc21)N1CCc2ccccc21 | -15.8 | 28.1* | 1.9 | 1.2 | -0.3
CCS(=O)(=O)c1ccc(O)c(NC(=O)COc2ccc(OC)cc2)c1 | 13.9 | -1.4 | 1.5 | 0.8 | 0.6
CCOc1cc2c(c3c1C(c1ccccc1)N(S(=O)(=O)c1ccc(C)cc1)C3)C(=O)C=CC2=O (centres undefined) | 14.6 | 6.2 | nt | nt | 0.1
CC1(c2ccc(OC(F)F)cc2)NC(=O)N(CC(=O)Nc2ccc(F)cc2)C1=O (centres undefined) | 23.8 | 2.5 | nt | nt | 24.7*
CCn1ccnc1CN(C)C(=O)CCc1nnc(CCCc2ccccc2)o1 | -15.3 | 24.0* | -1.2 | 0.1 | -0.1
O=C(Nc1ccc(Cl)cc1)Nc1nc(-c2ccccc2O)cs1 | -9.0 | 15.3 | 16.7 | 7.2 | 16.6*
N#CC1=C2SCCN2C(=O)C(C#N)C12CCCCC2 (centres undefined) | -7.6 | 25.3* | 1.7 | -0.2 | -0.1
C=CCc1cccc(/C=N/NC(=O)c2ccccc2OC)c1O | 12.0 | 1.3 | -1.4 | -0.5 | 1.4
O=S(=O)(c1cccc2cccnc12)N1CCOCC1 | 11.6 | -2.2 | -0.2 | 0.1 | 0.2
COC(=O)C1CCCCN1C(=O)c1cc(COc2cccc3cccnc23)on1 (centres undefined) | 4.7 | 8.8 | nt | nt | 1.7
SMILES | M1 PAM parental | CHO-K1 Ca antag | zfTRPN1 agonist | TRPML3 agonist | M1 ag parental
C=CCNC(=O)c1ccccc1CCc1ccccc1 | 9.1 | -11.9 | -2.1 | 0.0 | 0.9
CCCNS(=O)(=O)c1cccc(C(=O)OCc2cc(=O)oc3cc(OC)ccc23)c1 | 1.9 | 0.7 | nt | nt | 15.8*
CC(CN1CCCCC1)NC(=O)c1scnc1-c1ccccc1 (centres undefined) | 9.8 | -11.2 | nt | nt | 1.0
O=C(COc1ccc([N+](=O)[O-])cc1)Nc1cccnc1 | -1.9 | -13.9 | -0.2 | -0.7 | 0.8
CN1C(=O)CC2(C)C1=CCc1scnc12 (centres undefined) | 12.0 | 1.4 | nt | nt | 0.5
CCOC(=O)C1(Cc2ccccc2)CCCN(C(=O)c2cnn(CC)c2)C1 (centres undefined) | 6.2 | 28.7* | nt | nt | 6.5
CCOC(=O)C1(C)CCCN1C(=O)c1cccc2ccccc12 (centres undefined) | 9.4 | -4.4 | nt | nt | 0.1
CC(=O)OCC(=O)Nc1ccc([N+](=O)[O-])cc1Cl | -11.2 | 19.4 | -0.1 | 0.6 | -0.1
Cc1occc1C(=O)N1CCCC(Nc2ccc(F)c(F)c2)C1 (centres undefined) | 7.4 | 12.9 | nt | nt | 16.0*
Cc1cccc(C)c1-n1nnnc1-c1nc2ccccc2[nH]c1=O | 20.8 | -13.2 | nt | nt | 1.1
O=C(Cn1cnc2ccccc21)N/N=C/c1ccccc1 | 1.6 | 3.9 | 1.4 | 0.9 | 17.5*
COc1cccc(-c2cc(CNC(=O)[C@H]3O[C@@H](n4cnc5c(N)ncnc54)[C@H](O)[C@@H]3O)no2)c1 | 16.7 | -27.7 | nt | nt | 1.1
Cc1cc(C)c(CN2CCN(C(=O)Cn3cnc4c(NCc5ccccc5)ncnc43)CC2)c(C)c1 | -10.0 | 25.2* | nt | nt | 1.1
O=C(c1ccco1)N1CCN(C(=S)Nc2ccc(F)cc2)CC1 | 7.9 | -6.3 | nt | nt | 0.2
COc1ccccc1NC(=S)N1CCc2cc(OC)c(OC)cc2C1 | -16.6 | 24.4* | 0.1 | 0.8 | -0.1
CCCN1C(=O)CC(=O)N=C1SCC(=O)Nc1ccccc1F | -0.3 | -12.7 | nt | nt | 17.9*
CC1(c2ccc(OC(F)F)cc2)NC(=O)N(CC(=O)Nc2cccc(F)c2)C1=O (centres undefined) | -21.7 | 44.3* | nt | nt | 32.3*
CCOc1ccc(NS(=O)(=O)c2ccc(NC(=S)NC(C)=O)cc2)cc1 | 21.1 | 2.9 | 17.4 | 4.9 | 21.8*
CCC(=O)c1ccc(N2CCN(C(=O)c3cccs3)CC2)c(F)c1 | -10.4 | 25.5* | nt | nt | 3.3
FC(F)(F)c1cnc(NNC(=S)Nc2ccccc2Cl)c(Cl)c1 | 11.5 | 7.7 | 28.8* | 16.5* | 15.9*
CCN1C(=O)c2cccc3c(Cl)ccc(c23)C1=O | 26.6 | -13.7 | -0.1 | -0.8 | 1.9
CC1(C)N=C(N)N=C(N)N1c1ccc(CCCCc2ccccc2)cc1 | 13.6 | -9.3 | nt | nt | 1.4
CN1OC[C@@H]2CN3C(=O)N(c4ccccc4)c4ccccc4[C@@H]3C[C@@H]21 | 2.2 | 11.6 | nt | nt | 0.1
O=C(NCCCn1ccnc1)c1cc(-c2cccnc2)nc2ccc(Br)cc12 | 4.3 | -2.3 | 0.9 | 2.5 | 17.3*
Cn1c(SCc2cccc(F)c2)nnc1-c1cnccn1 | 15.6 | -14.8 | -0.3 | 0.5 | 0.7
COC(=O)C1CCCCN1C(=O)c1cc(COc2cccc3cnccc23)on1 (centres undefined) | -22.3 | 28.1* | nt | nt | 15.3*
COc1cccc(Nc2nc(C(N)Cc3ccc(F)cc3)cs2)n1 (centres undefined) | 21.0 | -0.8 | nt | nt | 15.2*
Cc1nnsc1C(=O)NC(C)c1ccccc1 (centres undefined) | 0.9 | 1.8 | -0.9 | 0.5 | 21.0*

Screening data deposited in PubChem BioAssay by The Scripps Research Institute Molecular Screening Center.
